SR-BI DiI inh: mouse SR-BI HDL lipid transfer inhibition | ldlA[mSR-BI] CHO cells, DiI-HDL uptake fluorescence, 3 h | inhibition, % at 12.5 µM | actives 0.96% (n = 320,000);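 active means mean replicate inhibition of at least 70% and a set share of replicates each scoring 70 or more; inconclusive means meets just one of the two criteria; inactive means fails both criteria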
Target sequence (Q61009 whole entry, looked up): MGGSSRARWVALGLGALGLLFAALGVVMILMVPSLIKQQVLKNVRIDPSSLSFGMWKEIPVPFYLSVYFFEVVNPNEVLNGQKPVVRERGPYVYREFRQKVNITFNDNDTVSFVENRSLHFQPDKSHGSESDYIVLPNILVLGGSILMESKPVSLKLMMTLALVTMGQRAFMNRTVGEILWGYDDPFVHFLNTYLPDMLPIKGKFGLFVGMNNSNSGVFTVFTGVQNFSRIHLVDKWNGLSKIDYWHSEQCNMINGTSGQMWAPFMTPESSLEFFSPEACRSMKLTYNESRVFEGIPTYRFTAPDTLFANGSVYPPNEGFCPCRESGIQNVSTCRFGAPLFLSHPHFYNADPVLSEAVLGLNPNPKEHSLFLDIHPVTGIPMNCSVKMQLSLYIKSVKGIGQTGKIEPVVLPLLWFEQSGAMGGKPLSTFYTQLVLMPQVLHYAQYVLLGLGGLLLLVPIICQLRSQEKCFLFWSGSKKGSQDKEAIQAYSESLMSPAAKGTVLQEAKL
CAL PDZ FP-1: blocks peptide binding to human CAL PDZ domain; Q9HD26; actives 0.02% (n = 330,000); inhibition, % at 20 µM; purified CAL PDZ, TMR-peptide fluorescence polarization, 1 h; AID 504414;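 active means highest replicate inhibition of at least 40%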
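System: tagged CAL PDZ domain. Schedule: 1 h room-temperature incubation prior to read. Signal: fluorescence polarization (mP). Measure: percent inhibition from loss of millipolarization.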
ARNT-TACC3 inh: ARNT/TACC3 interaction disruption; AlphaScreen His-ARNT PAS-B/GST-TACC3 binding, luminescence; TACC3 fragment carries E629A point mutation; inhibition, % at 9.99 µM; actives 0.66% (n = 390,000);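 active means mean inhibition of replicates at least 50% and at least half of replicates each reaching 50%; inconclusive means half or more replicates reach 50% but mean below 50%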
CAL PDZ FP-2: blocks peptide binding to the human CAL PDZ domain | Q9HD26 | purified CAL PDZ, TMR-peptide fluorescence polarization, 1 h | inhibition, % at 24.9 µM | actives 0.92% (n = 300,000);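 active means mean inhibition of at least 30% with at least half of replicates also reaching 30%; inconclusive means no clear call, values can overlap the other calls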
SR-BI DiI-HDL act: activators of SR-BI mediated HDL lipid uptake. CHO ldlA[mSR-BI] cells, DiI-HDL uptake fluorescence, 3 h; 100 = double the neutral-control signal. activation, % at 12.5 µM. actives 0.096% (n = 320,000). AID 504775;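 active means mean replicate activation of at least 60% and every replicate at or above 60%; inconclusive means mean or all-replicate condition met, but not both; inactive means mean below 60% and not all replicates reaching 60%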
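Assay system: CHO ldlA[mSR-BI] cells, LDL receptor-null, SR-BI overexpressing; medium: Ham's F12 with 0.5% BSA, HEPES 25 mM, pH 7.4; also added: DiI-HDL 10 µg/mL; timing: 3 h uptake period with compound, 37 °C; signal: DiI fluorescence, bottom read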
miR-122 sensor: miR-122 inhibition in Huh7 cells; Huh7 miR-122 Renilla luciferase sensor, 48 h; neutral wells = 0, positive control = 100; activation (reporter increase), % at 12.5 µM; actives 0.3% (n = 340,000); AID 602342;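 active means mean replicate activation score at least 90 and every replicate individually at or above 90; inconclusive means only one of the two criteria met; inactive means neither criterion met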;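 further: higher luciferase means less miR-122 activity so hits act as miR-122 inhibitors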
Numbers stand for hits; [ ] = another dose, or the depositor's remark. A selection: hits, their analogues and other compounds. The true share with any hit is near 2.1%.

Results for CN1C(=O)c2cc(NC(=O)c3cc(F)cc(F)c3)ccc2OC[C@H]2O[C@@H](CC(=O)O)CC[C@@H]21 ?
ARNT-TACC3 inh: inactive; miR-122 sensor: inactive

Results for Cc1ccc2nc(NC(=O)COC(=O)c3ccncc3)sc2c1 ?
SR-BI DiI inh: inactive; CAL PDZ FP-1: inactive; ARNT-TACC3 inh: inactive; CAL PDZ FP-2: 62.2; SR-BI DiI-HDL act: inactive

Results for Cc1cc(=O)[nH]c(N/N=C/c2ccc(O)c(O)c2)n1 ?
SR-BI DiI inh: inactive; CAL PDZ FP-1: inactive; ARNT-TACC3 inh: 67; CAL PDZ FP-2: inactive; SR-BI DiI-HDL act: inactive

What do the screens show for `COc1ccc(C(=O)N/C(=C\c2cn(C)c3ccccc23)C(=O)N2CCN(C)CC2)cc1`?
SR-BI DiI inh: inactive; CAL PDZ FP-1: inactive; ARNT-TACC3 inh: inactive; CAL PDZ FP-2: inactive; SR-BI DiI-HDL act: inactive; miR-122 sensor: inactive

Results for CCN(CC)S(=O)(=O)c1cccc(NC(=O)/C=C/c2ccc([N+](=O)[O-])cc2)c1 ?
SR-BI DiI inh: 76; CAL PDZ FP-1: inactive; CAL PDZ FP-2: inactive; SR-BI DiI-HDL act: inactive; miR-122 sensor: inactive

Results for Cc1ccc(OCCOCCN(C)C)c(Cl)c1 ?
SR-BI DiI inh: inactive; CAL PDZ FP-1: inactive; ARNT-TACC3 inh: inactive; CAL PDZ FP-2: inactive; SR-BI DiI-HDL act: 64

Results for Cc1ccc(C(=O)NCCCn2ccnc2)cc1C ?
miR-122 sensor: inactive

How did CC(C)[C@H](NC(=O)c1ccccc1Cl)C(=O)Nc1nc(-c2ccccn2)cs1 do in these assays?
SR-BI DiI inh: inactive; CAL PDZ FP-1: inactive; ARNT-TACC3 inh: 58; CAL PDZ FP-2: inactive; SR-BI DiI-HDL act: inactive; miR-122 sensor: inactive

Results for COc1ccc(CNC(=O)C(=O)NCC2OCCN2S(=O)(=O)c2ccc(C)cc2)cc1 (stereo not drawn) ?
SR-BI DiI inh: inactive; CAL PDZ FP-1: inactive; ARNT-TACC3 inh: inactive; CAL PDZ FP-2: inactive; SR-BI DiI-HDL act: inactive; miR-122 sensor: inactive

Results for COc1ccc(NC(=O)N2CCCCN3[C@@H](CO)[C@@H](c4ccc(-c5ccccc5C)cc4)[C@@H]3C2)cc1 ?
ARNT-TACC3 inh: inactive; miR-122 sensor: inactive

How did CCn1c(C)nnc1SCC(=O)Nc1cccc(Cl)c1 do in these assays?
SR-BI DiI inh: inactive; CAL PDZ FP-1: inactive; ARNT-TACC3 inh: inactive; SR-BI DiI-HDL act: inactive; miR-122 sensor: inactive

What do the screens show for `Cc1ccc(S(=O)(=O)N(C)C[C@@H]2Oc3ncc(-c4ccncc4)cc3C(=O)N([C@H](C)CO)C[C@@H]2C)cc1`?
ARNT-TACC3 inh: inactive; miR-122 sensor: inactive

How did Cc1ccc(S(=O)(=O)N2CCOCC2)cc1NC(=O)CNCc1ccccc1Cl do in these assays?
SR-BI DiI inh: inactive; CAL PDZ FP-1: inactive; ARNT-TACC3 inh: inactive; CAL PDZ FP-2: inactive; SR-BI DiI-HDL act: inactive; miR-122 sensor: inactive

What do the screens show for `O=C(Nc1ccc(Cl)cn1)Nc1ccc(Cl)cn1`?
SR-BI DiI inh: inactive; CAL PDZ FP-1: inactive; ARNT-TACC3 inh: inactive; CAL PDZ FP-2: 47; SR-BI DiI-HDL act: inactive

How did Cc1ccc(OCC(=O)N2CCN(c3nnc(-c4ccc(C)cc4)c4ccccc34)CC2)cc1 do in these assays?
SR-BI DiI inh: 78; CAL PDZ FP-1: inactive; ARNT-TACC3 inh: inactive; SR-BI DiI-HDL act: inactive; miR-122 sensor: inactive

How did CN(C(=O)c1ccc(NC(=O)Cc2cccc(NC(=O)C3CCN(C(=O)CCc4ccccc4)CC3)c2)cc1)C1CCCC1 do in these assays?
SR-BI DiI inh: 71; CAL PDZ FP-1: inactive; ARNT-TACC3 inh: inactive; CAL PDZ FP-2: inactive; SR-BI DiI-HDL act: inactive; miR-122 sensor: inactive

What do the screens show for `Cc1ccc(-c2ccc3c(c2)O[C@@H](CN(C)Cc2ccncc2)[C@H](C)CN([C@H](C)CO)S3(=O)=O)cc1`?
ARNT-TACC3 inh: inactive; miR-122 sensor: inactive

How did CN(Cc1nc2ccccc2c(=O)[nH]1)C(=O)c1cccc(NC(=O)c2cccs2)c1 do in these assays?
SR-BI DiI inh: inactive; CAL PDZ FP-1: inactive; ARNT-TACC3 inh: inactive; CAL PDZ FP-2: 66; SR-BI DiI-HDL act: inactive; miR-122 sensor: inactive

Results for COCc1cn(CC[C@H]2CC[C@H](NC(=O)c3ccccc3)[C@H](CO)O2)nn1 ?
ARNT-TACC3 inh: inactive

How did Oc1c(Cl)cc(Cl)c(Cl)c1CN1CCOCC1 do in these assays?
SR-BI DiI inh: inactive; CAL PDZ FP-1: inactive; ARNT-TACC3 inh: inactive; CAL PDZ FP-2: inactive; SR-BI DiI-HDL act: inactive; miR-122 sensor: inactive

What do the screens show for `Cc1cc(C)nc(CCNC(=O)CC2C(=O)NCCN2Cc2ccc(F)cc2Cl)n1` (stereo not drawn)?
SR-BI DiI inh: inactive; CAL PDZ FP-1: inactive; ARNT-TACC3 inh: inactive; CAL PDZ FP-2: 60; SR-BI DiI-HDL act: inactive; miR-122 sensor: inactive

How did CCCCOc1ccc(NC(=O)CSc2cccc3cccnc23)cc1 do in these assays?
SR-BI DiI inh: inactive; CAL PDZ FP-1: inactive; ARNT-TACC3 inh: inactive; CAL PDZ FP-2: inactive; SR-BI DiI-HDL act: inactive; miR-122 sensor: inactive

What do the screens show for `CCn1cc(/C=C(\NC(=O)c2ccc(OC)cc2)C(=O)N2CCN(C)CC2)c2ccccc21`?
SR-BI DiI inh: inactive; CAL PDZ FP-1: inactive; ARNT-TACC3 inh: 48; CAL PDZ FP-2: inactive; SR-BI DiI-HDL act: inactive; miR-122 sensor: inactive

How did COCCn1c(SCC(=O)NCc2ccc3c(c2)OCO3)nnc1-c1c[nH]c2ccccc12 do in these assays?
SR-BI DiI inh: inactive; CAL PDZ FP-1: inactive; ARNT-TACC3 inh: inactive; CAL PDZ FP-2: 63.8; SR-BI DiI-HDL act: inactive; miR-122 sensor: inactive

Results for CCN(CC)CCNc1ncnc2c1sc1nc(N3CCOCC3)c3c(c12)CCCC3 ?
SR-BI DiI inh: inactive; CAL PDZ FP-1: inactive; ARNT-TACC3 inh: inactive; CAL PDZ FP-2: inactive; SR-BI DiI-HDL act: inactive

How did C[C@H](CO)N1C[C@H](C)[C@@H](CN(C)CC2CCCCC2)OCCCC[C@H](C)Oc2ccc(N(C)C)cc2C1=O do in these assays?
ARNT-TACC3 inh: inactive; miR-122 sensor: inactive

How did O=C(Cc1ccc(NC(=O)C2CCCN(C(=O)C3CCCC3)C2)cc1)Nc1cccc(C(=O)N2CCCC2)c1 (stereo not drawn) do in these assays?
SR-BI DiI inh: 75; CAL PDZ FP-1: inactive; ARNT-TACC3 inh: inactive; CAL PDZ FP-2: inactive; SR-BI DiI-HDL act: inactive; miR-122 sensor: inactive

What do the screens show for `Cc1noc(C)c1NC(=O)Nc1ccc2c(c1)C(=O)N([C@H](C)CO)C[C@@H](C)[C@@H](CN(C)S(=O)(=O)c1ccc(F)cc1)OCCCC[C@H](C)O2`?
ARNT-TACC3 inh: inactive; miR-122 sensor: inactive

What do the screens show for `Cc1ccccc1SCC(=O)NNC(=O)c1ccccc1O`?
SR-BI DiI inh: 78.9; CAL PDZ FP-1: inactive; ARNT-TACC3 inh: inactive; CAL PDZ FP-2: inactive; SR-BI DiI-HDL act: inactive; miR-122 sensor: inactive

What do the screens show for `CC(=NNC(=S)Nc1cccc(Cl)c1)c1ccccn1`?
SR-BI DiI inh: inactive; CAL PDZ FP-1: inactive; ARNT-TACC3 inh: 60; CAL PDZ FP-2: inactive; SR-BI DiI-HDL act: inactive; miR-122 sensor: inactive

How did COc1ccc(S(=O)(=O)N2CC(C(=O)O)Oc3ccc(CC(=O)O)cc32)cc1 (stereo not drawn) do in these assays?
SR-BI DiI inh: inactive; CAL PDZ FP-1: inactive; ARNT-TACC3 inh: inactive; CAL PDZ FP-2: 38; SR-BI DiI-HDL act: inactive; miR-122 sensor: inactive
